Only some compounds are listed: those with a hit (about 4.1% of all), similar ones and a draw of the others.
Mdm2-MdmX inh – inhibitors of human Mdm2-MdmX association, primary screen, cell-based, luminescence, split luciferase, SaOS-2, uHTS. Protein Mdm4 (Homo sapiens) + E3 ubiquitin-protein ligase Mdm2 (Homo sapiens), …. SaOS-2 split-luciferase Mdm2/MdmX complementation. inhibition, % at 8 µM. actives 3% (n = 330,000). AID 485346, 2010;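 active = inhibition of at least 50% at 8 µM in the primary screen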
UPR XBP1 act – activators of adaptive XBP1 UPR arm, primary screen, cell-based, CHO-XBP1 luciferase reporter, luminescence, uHTS | IRE1-XBP1 UPR activation; percent of tunicamycin response, DMSO as zero | activation, % at 20 µM | actives 0.33% (n = 330,000);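 active = versus positive control, 20 µM dose yields 30% or more activation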
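incubation = overnight seeding at 37 °C, 6 h compound treatment at 37 °C | assay system = CHO-XBP1 cells stably carrying IRE1-XBP1-driven luciferase reporter | input = 1000 cells per well | detection = luciferase luminescence | dosing = single point, 20 µM final compound, 1% DMSO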
UBC13 polyUb – UBC13 polyubiquitin chain formation inhibitors, primary screen, biochemical, TR-FRET, uHTS; Ubiquitin-conjugating enzyme E2 N (Homo sapiens), P61088; actives 0.47% (n = 330,000); inhibition, % at 20 µM; in the data active = inhibition above about 45%, passing the limit was not always enough
Target sequence (P61088 whole entry, looked up): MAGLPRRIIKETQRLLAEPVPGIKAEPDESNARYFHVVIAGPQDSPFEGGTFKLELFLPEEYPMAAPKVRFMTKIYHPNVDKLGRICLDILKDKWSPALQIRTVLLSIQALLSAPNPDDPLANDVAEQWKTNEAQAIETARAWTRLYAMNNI
Apaf1 inhib – inhibitors of human Apaf-1 apoptosome, primary screen, biochemical, DEVD-Rh110 fluorescence, uHTS; inhibition, % at 20 µM; Apoptotic protease-activating factor 1 (Homo sapiens), O14727; actives 0.71% (n = 330,000); reconstituted apoptosome caspase-3 activity; active = inhibition of at least 40% at 20 µM
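Material: reconstituted apoptosome with Apaf-1, cytochrome c, caspase-9, procaspase-3, dATP. Technique: Rh110 fluorescence intensity. Buffer or medium: pH 7.5 Hepes buffer with CHAPS, BSA, DTT. Times: 30 min plus 50 min, RT.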
UPR CHOP act – activators of apoptotic CHOP UPR arm, primary screen, cell-based, CHO-CHOP luciferase reporter, luminescence, uHTS | UPR activation; percent of tunicamycin response over DMSO baseline | activation, % at 10 µM | actives 0.34% (n = 330,000) | AID 449763, 2010;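 active = at 10 µM dose, activation of 40% or more, normalized to positive control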
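Test system: CHO CHOP reporter cells. Input: 500 CHO-CHOP cells per well. Medium: F12 with 10% FBS. Technique: luciferase luminescence. Measure: percent activation relative to tunicamycin control. Dosing: 10 µM compound, 0.5% DMSO. Timing: 16-18 h cell attachment, then 6 h compound exposure, 37 °C.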
Mdm2-MdmX conf – Mdm2-MdmX complex disruptors, retested hits, confirmation, luminescence, single concentration; shares compounds with Mdm2-MdmX inh; Mdm2-MdmX binding, luminescent assay; inhibition, % at 8 µM; actives 55% (n = 10,000); in the data active = inhibition above about 40%
FLuc counter – full-length luciferase signal inhibition, confirmation, counter-screen for Mdm2/MdmX interaction inhibitor project, cell-based, single concentration, SaOS-2 | shares compounds with Mdm2-MdmX inh | SaOS-2 full-length luciferase counterscreen, luminescence | inhibition, % at 8 µM | actives 77% (n = 6,200);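 active = mean inhibition at 8 µM reaching about 37%, which flags the compound as non-specific, limit read from the data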;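 also: p53-null SaOS-2 cells with luciferase driven by a doxycycline-inducible promoter; compound on cells about two nights before reading with doxycycline added after day one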
Large screens that a line does not name were inactive (follow-up assays come after a bar, where shown).

COc1ccc(-c2n[nH]c(C)c2-c2ccc(Cl)cc2)c(O)c1OC	Mdm2-MdmX inh 87 | Mdm2-MdmX conf 73 | FLuc counter 39
O=C(CN(C(=O)c1csnn1)c1ccc(Cl)cc1)NCc1ccc2c(c1)OCO2	none
FC(F)(F)c1ccc(NC(=S)NCc2ccccc2)cc1	none
COc1ccc(-c2cn[nH]c2-c2ccc(OCc3ccccc3)cc2O)cc1OC	Mdm2-MdmX inh 53 | Mdm2-MdmX conf 55 | FLuc counter 43
Cc1ccc(N(C)S(=O)(=O)c2ccc(-c3cc(C)no3)s2)cc1	Mdm2-MdmX inh 53.5 | Mdm2-MdmX conf 54.9 | FLuc counter 58.9
CC(=O)Nc1ccc(/C(C)=N/Nc2nc(Nc3cccc4ccccc34)nc(N3CCOCC3)n2)cc1	Mdm2-MdmX inh 54.3 | Mdm2-MdmX conf inactive
COc1ccc(-n2c(SCC(=O)Nc3ccccc3)nnc2-c2ccc(NS(=O)(=O)c3ccc(C)cc3)cc2)cc1	Mdm2-MdmX inh 91 | Mdm2-MdmX conf inactive
CCC(C)NC(=S)Nc1ccc2nc(N3CCOCC3)cc(C)c2c1 (configuration not stated)	none
CCOC(=O)c1sc(NC(=O)CSc2nc3c(cc2C#N)CCCCC3)c(C#N)c1C	Mdm2-MdmX inh 72 | Mdm2-MdmX conf inactive
NC(=S)Nc1ccc2cn[nH]c2c1	none
Cn1nnnc1Sc1ncnc2scc(-c3cccc(S(C)(=O)=O)c3)c12	Mdm2-MdmX inh 84 | Mdm2-MdmX conf 70 | FLuc counter inactive
CCOC(=O)c1sc(NC(=O)c2cccc(S(=O)(=O)N3CCc4ccccc43)c2)c(C#N)c1C	Mdm2-MdmX inh 89 | Mdm2-MdmX conf inactive
N#Cc1cc2cc3c(cc2nc1N1CCCCC1)OCCO3	none
CC(C)N(C(=O)[C@H]1CC(CC(=O)NCC23CC4CC(CC(C4)C2)C3)C(=O)N2CCc3c([nH]c4ccccc34)[C@]12C)C(C)C (some centres not stated)	Mdm2-MdmX inh 59 | Mdm2-MdmX conf inactive
Cn1nnnc1Sc1ncnc2scc(-c3cccc(Br)c3)c12	Mdm2-MdmX inh 96 | Mdm2-MdmX conf 100 | FLuc counter 49
CC(=O)c1ccc2c(c1)N(CCCN1CCC(CCO)CC1)c1ccccc1S2	none
COc1ccc(S(=O)(=O)N2CCN(CC(O)COc3ccc(CC#N)cc3)CC2)cc1OC (configuration not stated)	none
Cc1nn(C)c(C)c1NC(=O)CSc1nc(Cc2ccccc2)nc2c1cnn2-c1ccccc1	Mdm2-MdmX inh 94 | Mdm2-MdmX conf 57 | FLuc counter 103
O=C(Nc1ccncc1NC(=O)c1cccc([N+](=O)[O-])c1)c1cccc([N+](=O)[O-])c1	Mdm2-MdmX inh 87 | Mdm2-MdmX conf 56 | FLuc counter inactive
CCCCC(=O)NC(c1ccc(N(C)C)cc1)c1ccc2cccnc2c1O (configuration not stated)	Mdm2-MdmX inh 75 | Mdm2-MdmX conf 86 | FLuc counter inactive
Cc1cccc(NC(=O)N2CCCC2C(=O)Nc2ccccc2)c1 (configuration not stated)	none
O=C(CNC(=O)c1cccc(Br)c1)N/N=C/c1cc(Br)cc(Br)c1O	none
C=CCNC(=S)NNC(=O)CCC(O)CCCCC (configuration not stated)	Mdm2-MdmX inh 54 | Mdm2-MdmX conf inactive
CCOC(=O)C1CCN(c2c(Nc3ccc(C)c(C)c3)c(=O)c2=O)CC1	none
CC(Oc1ccccc1F)C(=O)Nc1ccc2ccccc2c1 (configuration not stated)	Mdm2-MdmX inh 68 | Mdm2-MdmX conf 63 | FLuc counter 66
CC(C)CCNC(=O)C(c1ccncc1)N(Cc1cccs1)C(=O)Cn1nnc(-c2ccc(F)cc2)n1 (configuration not stated)	Mdm2-MdmX inh 68 | Mdm2-MdmX conf 60 | FLuc counter inactive
N#Cc1ncc(Cl)c2ccccc12	none
CCN1CCN(Cc2nc3c(c(=O)[nH]c(=O)n3C)n2Cc2ccccc2Cl)CC1	none
CN(C)CCCNC(=O)C[C@H]1C[C@H](C(=O)N2CCOCC2)[C@@]2(C)c3[nH]c4cc(-c5ccco5)ccc4c3CCN2C1=O	none (no result: UBC13 polyUb)
Cc1nc2ccc(S(=O)(=O)NCC(=O)NC(C)c3ccccc3)cc2s1 (configuration not stated)	none
COc1cc(CO)ccc1OCC(=O)Nc1ccc(Br)cc1	none
CN(C)C(=O)CCc1ccc2c3c([nH]c2c1)[C@]1(C)[C@@H](C(=O)N2CCOCC2)C[C@H](CC(=O)NCC24CC5CC(CC(C5)C2)C4)C(=O)N1CC3	none (no result: UBC13 polyUb)
O=C(Nc1ccccc1)Nc1nnc(Cc2ccc(F)cc2)s1	none
CCc1nn(CC(=O)NCCC2=CCCCC2)c(=O)c2cc3cc(F)ccc3n12	Mdm2-MdmX inh 50.2 | Mdm2-MdmX conf inactive
COc1ccc(-c2nn(-c3ccccc3)cc2/C=C2/SC(=S)N(Cc3ccco3)C2=O)c(C)c1	Mdm2-MdmX inh 59 | Mdm2-MdmX conf inactive
Cc1nc(SCC(=O)Nc2nc3ccccc3s2)c(C#N)c(C)c1C	Mdm2-MdmX inh 100 | Mdm2-MdmX conf 100 | FLuc counter 53
Cc1onc(-c2ccccc2Cl)c1C(=O)OCC(=O)N1CCN(c2ccccc2)CC1	none
CC(C)(C)NC(=O)CSc1nnc(C2CC2)n1Cc1ccccc1	none
CC(=O)N1CCN(c2ccc(S(=O)(=O)N3CCOCC3)cc2[N+](=O)[O-])CC1	none
CCN(CC)S(=O)(=O)c1ccc2c(c1)oc(=O)n2CC(=O)NC1CCCCC1	none
N/C(=N\c1nc(CSc2nc3ccccc3s2)cc(=O)[nH]1)Nc1ccc(F)cc1	Mdm2-MdmX inh 57 | Mdm2-MdmX conf 46 | FLuc counter 52
CCCOc1ccc(-c2nn(-c3ccccc3)cc2/C=C2\SC(N)=NC2=O)cc1C	none
O=c1oc2ccccc2cc1-c1cn2cccnc2n1	none
Cc1ccc(NS(=O)(=O)Cc2ccccc2)cc1Cl	none
C=CCOc1cccc(C(=O)/C=C2/C(=O)Nc3ccccc32)c1	Mdm2-MdmX inh 86, UPR CHOP act 86 | Mdm2-MdmX conf inactive
Cc1[nH]c2ccccc2c1C(=O)COC(=O)c1ccc2c(=O)n3c(nc2c1)CCC3	Mdm2-MdmX inh 59 | Mdm2-MdmX conf inactive
C[C@@H]1CN([C@H](C)CO)C(=O)c2cc(NC(=O)Nc3ccc(C(F)(F)F)cc3)ccc2O[C@H]1CN(C)S(=O)(=O)c1ccc(Cl)cc1	Mdm2-MdmX inh 84.7 | Mdm2-MdmX conf inactive
Cc1ccc(C(=O)N/C(=C\c2ccc(-c3ccc(Br)cc3)o2)C(=O)NCCCN(C)C)cc1	Mdm2-MdmX inh 100.2, UBC13 polyUb 72.4 | Mdm2-MdmX conf 99.2 | FLuc counter 54.7

Screening results: PubChem, Sanford-Burnham Center for Chemical Genomics
